# From ChEMBL document CHEMBL4138168, “Design and synthesis of novel thiobarbituric acid derivatives targeting both wild-type and BRAF-mutated melanoma cells” (Eur J Med Chem, 2018)
# Calls of active or inactive are those of the source. No cut-off for these calls is given here.
# What was measured:
# UACC-903 [1] = test: Cytotoxicity against human UACC-903 cells assessed as cell viability at 25 uM after 48 hrs by MTT assay relative to control; format: functional, cell-based; details: UACC-903, 48 h
# Procedure, shortened: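 MCF10A normal breast epithelial cells were kept in MEGM mammary epithelial medium; the cancer lines were in DMEM with 10% FBS, 37 °C. OD at 570 nm with 630 nm background, expressed relative to control.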
# CHL-1 [2] = test: Antiproliferative activity against human CHL-1 cells harboring wild type BRAF after 48 hrs by MTT assay; format: functional, cell-based; details: CHL-1, 48 h
# Procedure, shortened: (§1)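 3,000 cells per well, grown at 37 °C (DMEM with 10% FBS and penicillin/streptomycin; HCT116 in McCoy's 5A). Cells exposed in triplicate to 0.5–25 μM compound for 48 h. MTT (5 mg/mL PBS stock) added for 3 h, formazan dissolved in DMSO, OD read at 570 nm minus 630 nm background. IC50 from non-linear regression of two independent experiments.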
# UACC-903 [3] = test: Antiproliferative activity against human UACC-903 cells harboring BRAF mutant after 48 hrs by MTT assay; format: functional, cell-based; details: UACC-903, 48 h; procedure, shortened: as §1
# UACC-903 [4] = test: Induction of apoptosis in human UACC-903 cells harboring BRAF mutant assessed as viable cells at 5 uM after 24 hrs by Annexin V/7-AAD staining-based assay (reference value: 95.64%); format: functional; details: UACC-903, 24 h, read-out: Activity
# UACC-903 [5] = test: Induction of apoptosis in human UACC-903 cells harboring BRAF mutant assessed as early apoptotic cells at 25 uM after 24 hrs by Annexin V/7-AAD staining-based assay (reference value: 2.68%); format: functional
# UACC-903 [6] = test: Induction of apoptosis in human UACC-903 cells harboring BRAF mutant assessed as dead cells level at 25 uM after 24 hrs by AAD dye containing caspase 3/7 activity assay (reference value: 0.06%); format: functional
# UACC-903 [7] = test: Induction of apoptosis in human UACC-903 cells harboring BRAF mutant assessed as decrease in survivin level at 5 to 25 uM after 24 hrs by Western blot analysis; format: functional, cell-based
# Procedure, shortened: (§2)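 2 × 10^6 cells treated with the indicated concentrations for 24 h. Whole-cell lysates run on SDS-PAGE, transferred to PVDF, probed with antibodies against apoptosis/survival proteins, and detected by enhanced chemiluminescence.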
# UACC-903 [8] = test: Induction of apoptosis in human UACC-903 cells harboring BRAF mutant assessed as […] in cleaved PARP level at 5 to 25 uM after 24 hrs by Western blot analysis; format: functional, cell-based; procedure, shortened: as §2
# MDA-MB-231 [9] = test: Antiproliferative activity against ER/PR/HER2 deficient human MDA-MB-231 cells after 48 hrs by MTT assay; format: functional, cell-based; details: MDA-MB-231, 48 h; procedure, shortened: as §1
# MCF7 [10] = test: Antiproliferative activity against human MCF7 cells expressing ER/PR/HER2 after 48 hrs by MTT assay; format: functional, cell-based; details: MCF7, 48 h; procedure, shortened: as §1
# HCT-116 = test: Antiproliferative activity against human HCT116 cells after 48 hrs by MTT assay; format: functional, cell-based; details: HCT-116, 48 h; procedure, shortened: as §1
# MCF7 [11] = test: Cytotoxicity against human MCF7 cells assessed as cell viability at 25 uM after 48 hrs by MTT assay relative to control; format: functional; details: MCF7, 48 h, read-out: Activity
# Procedure, shortened: (§3)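 MTT viability at a single 25 μM dose, 48 h, 3,000 cells/well. MCF10A normal breast epithelial cells were kept in MEGM mammary epithelial medium; the cancer lines were in DMEM with 10% FBS, 37 °C. OD at 570 nm with 630 nm background, expressed relative to control.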
# MDA-MB-231 [12] = test: Cytotoxicity against human MDA-MB-231 cells assessed as cell viability at 25 uM after 48 hrs by MTT assay relative to control; format: functional; details: MDA-MB-231, 48 h, read-out: Activity; procedure, shortened: as §3
# CHL-1 [13] = test: Induction of apoptosis in human CHL-1 cells harboring wild type BRAF assessed as decrease in survivin level at 5 to 25 uM after 24 hrs by Western blot analysis; format: functional, cell-based; procedure, shortened: as §2
SMILES,IC50 (UACC-903 [1]),IC50 (CHL-1 [2]),IC50 (UACC-903 [3]),viability at 5 µM (UACC-903 [4]),Activity (UACC-903 [5]),Activity (UACC-903 [6]),Activity (UACC-903 [7]),Activity (UACC-903 [8]),IC50 (MDA-MB-231 [9]),IC50 (MCF7 [10]),IC50 (HCT-116),viability at 25 µM (MCF7 [11]),viability at 25 µM (MDA-MB-231 [12]),Activity (CHL-1 [13])
O=C1NC(=S)NC(=O)C1=C/C=C/c1cccs1,4 µM,7.2 µM,8.1 µM,91.3%,30.28%,0.58%,Active,Active,7.6 µM,16.2 µM,7.7 µM,20 to 30%,20 to 30%,Active
O=C1NC(=S)N(c2ccccc2)C(=O)/C1=C/C=C/c1cccs1,3.8 µM,6.5 µM,7.6 µM,92.6%,21.04%,0.14%,Active,Active,8.3 µM,16.5 µM,2.4 µM,20 to 30%,20 to 30%,Active
